Experimental findings from ChEMBL document CHEMBL2086388, “Antihyperglycemic effect of syringaldehyde in streptozotocin-induced diabetic rats” (2012) are described below.

The test system of assay [1] is Rattus norvegicus. Description: Antihyperglycemic activity in STZ-induced diabetic rats assessed as reduction in plasma glucose levels at 100 mg/kg, po. Format: functional.
Assay [2] concerns Rattus norvegicus. Description: Antidiabetic activity in STZ-induced diabetic Wistar rats assessed as increase in response to exogenous insulin at 7.2 mg/kg, iv tid for 3 days. Type of assay: functional, organism-based. The arrangement: dose 7.2 mg/kg. The gist of the method: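 STZ-diabetic rats (STZ 60 mg/kg iv, glucose ≥20 mmol/L, used 2 weeks later) first given long-acting human insulin 1 IU/kg once daily. Compound or saline then given iv three times daily for 3 days. Challenge was short-acting human insulin iv 0.1–1.0 IU/kg. Femoral-vein blood taken at 30 min for plasma glucose. n=8 per group, means ± SE.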

Assay [3] has as its system Rattus norvegicus. Description: Antihyperglycemic activity in Wistar rats assessed as reduction in plasma glucose levels at 7.2 mg/kg, iv administered as bolus dose measured after 60 mins. Type of assay: functional. Also on record: scale not given: the % may be the effect or the level left. The gist of the method: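 Normal fasted Wistar rats, n=8. Compound in saline given iv at 7.2 mg/kg. Tail-vein plasma glucose taken under pentobarbital anesthesia. Lowering expressed as percent decrease from the initial glucose value.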

In another assay the test system is L6. Nature of the assay: Induction of glucose uptake in rat L6 cells after 60 mins by 2-NBDG fluorescence assay. Type of assay: functional, cell-based. The gist of the method: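 Rat L6 cells grown 48 h, trypsinized, 1×10^6 cells/mL. Cells incubated in PBS with 0.2 mM 2-NBDG plus compound or vehicle, 37 °C, 60 min in the dark. Then washed three times with cold PBS. Fluorescence read at ex 488/em 520 nm. Eight experiments per group, means ± SEM.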

For assay [4], the system named is Rattus norvegicus. Description: Antihyperglycemic activity in Wistar rats assessed as reduction in plasma glucose levels at 7.2 mg/kg, iv administered 30 mins prior to glucose challenge measured after 120 mins. Type of assay: functional, organism-based. The arrangement: dose 7.2 mg/kg. The gist of the method:
(§1)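 IV glucose challenge in pentobarbital-anesthetized (30 mg/kg ip) Wistar rats. Compound 7.2 mg/kg or saline injected into the tail vein; 30 min later the 0-min sample was drawn. Glucose 60.0 mg/kg then given via the femoral vein. Tail-vein plasma glucose measured at 5–120 min and compared with the vehicle group at each time. n=8.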

The subject of assay [5] is Rattus norvegicus. Nature of the assay: Antihyperglycemic activity in STZ-induced diabetic Wistar rats assessed as reduction in plasma glucose levels at 1.8 mg/kg, iv administered as bolus dose measured after 60 mins. Also on record: scale not given: the % may be the effect or the level left. Format: functional. In short, it runs like this: (§2)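 Fasted rats made diabetic with STZ 60 mg/kg iv (plasma glucose ≥20 mmol/L plus polyuria) and used 2 weeks later. Compound dissolved in normal saline and given as an iv bolus over 1.8–7.2 mg/kg; controls got saline. Tail-vein plasma glucose measured at 60 min under pentobarbital 30 mg/kg ip. Activity = [(Gi−Gt)/Gi]×100%. n=8.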

Assay [6] has as its system Rattus norvegicus. Nature of the assay: Antihyperglycemic activity in STZ-induced diabetic Wistar rats assessed as reduction in plasma glucose levels at 7.2 mg/kg, iv administered as bolus dose measured after 60 mins. Format: functional. The settings on record: 1 h. The gist of the method:
as §2

The subject of assay [7] is Rattus norvegicus. Description: Antihyperglycemic activity in Wistar rats assessed as reduction in plasma glucose levels at 7.2 mg/kg, iv administered 30 mins prior to glucose challenge measured after 5 mins. Type of assay: functional, organism-based. Also on record: dose 7.2 mg/kg. In short, it runs like this:
as §1

The subject of assay [8] is Rattus norvegicus. Nature of the assay: Antihyperglycemic activity in iv dosed STZ-induced diabetic Wistar rats assessed as reduction in plasma glucose levels administered as bolus dose measured after 60 mins. Type of assay: functional, organism-based. The gist of the method:
as §2

Assay [9] deals with Rattus norvegicus. Description: Antihyperglycemic activity in Wistar rats assessed as reduction in plasma glucose levels at 7.2 mg/kg, iv administered 30 mins prior to glucose challenge measured after 30 mins. Type of assay: functional, organism-based. The arrangement: dose 7.2 mg/kg. The gist of the method: as §1

Active and inactive are the calls of the source. No cut-off for these calls is given here.

On to `CN(C)C(=N)NC(=N)N` [METFORMIN], for which the Emax (in general, the size of the effect at its maximum, as opposed to the concentration needed) at 100 mg/kg in the assay on Rattus norvegicus [1] amounted to 32%.

As to `COc1cc(C=O)cc(OC)c1O` [SYRINGALDEHYDE], the result in the assay on Rattus norvegicus [2], in the assay on Rattus norvegicus [7] and with Rattus norvegicus [9] was Active. Further, the Activity in the assay with Rattus norvegicus [3] was 25.93%; in the assay on L6, “Dose-dependent effect”; in the assay with Rattus norvegicus [5] it was 11.08%; in the assay with Rattus norvegicus [8], “Dose-dependent effect”. In addition, the result with Rattus norvegicus [4] was inactive. Besides, the maximal effect (Emax) at 7.2 mg/kg in the assay with Rattus norvegicus [6] came out at 31.3%.
